Results as given in ChEMBL document CHEMBL5038571, “Design and Synthesis of EZH2-Based PROTACs to Degrade the PRC2 Complex for Targeting the Noncatalytic Activity of EZH2” (J Med Chem, 2021).
Calls of active or inactive are those of the source. No cut-off for these calls is given here.

Experiments:
[1] = target: Histone-lysine N-methyltransferase EZH2 (Homo sapiens, UniProt Q15910); format: cell-based, Sf9
[2] = target: Protein cereblon/Histone-lysine N-methyltransferase EZH2 (Homo sapiens) (UniProt Q15910+Q96SW2); test: PROTAC activity at CRBN E3 ligase/EZH2 in PRC2 complex in human WSUDLCL2 cells assessed as reduction in H3K27me3 level at 1 uM incubated for 48 hrs by Western blot analysis; format: cell-based
Protein cereblon/Histone-lysine N-methyltransferase EZH2 (Homo sapiens), sequence (Q15910 whole entry, looked up): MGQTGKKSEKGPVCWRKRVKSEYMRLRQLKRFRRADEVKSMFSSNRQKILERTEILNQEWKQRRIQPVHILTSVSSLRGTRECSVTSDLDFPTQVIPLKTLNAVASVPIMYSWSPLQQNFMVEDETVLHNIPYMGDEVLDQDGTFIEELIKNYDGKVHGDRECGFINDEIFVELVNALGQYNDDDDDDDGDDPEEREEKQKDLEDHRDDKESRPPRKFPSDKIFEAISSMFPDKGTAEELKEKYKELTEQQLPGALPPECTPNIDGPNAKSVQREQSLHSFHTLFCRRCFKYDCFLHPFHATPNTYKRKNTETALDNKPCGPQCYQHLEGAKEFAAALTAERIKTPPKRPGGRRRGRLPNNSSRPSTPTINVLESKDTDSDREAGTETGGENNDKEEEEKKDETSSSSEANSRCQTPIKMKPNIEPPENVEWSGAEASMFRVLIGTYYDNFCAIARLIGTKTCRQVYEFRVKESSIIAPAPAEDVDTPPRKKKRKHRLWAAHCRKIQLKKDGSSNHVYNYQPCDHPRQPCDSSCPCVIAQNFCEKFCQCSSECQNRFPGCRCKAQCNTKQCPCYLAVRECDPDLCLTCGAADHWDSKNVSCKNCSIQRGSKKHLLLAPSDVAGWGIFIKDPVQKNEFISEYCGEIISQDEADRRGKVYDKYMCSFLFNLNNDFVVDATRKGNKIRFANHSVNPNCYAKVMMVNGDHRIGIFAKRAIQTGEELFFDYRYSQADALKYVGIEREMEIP
Protein cereblon/Histone-lysine N-methyltransferase EZH2 (Homo sapiens), sequence (Q96SW2 whole entry, looked up): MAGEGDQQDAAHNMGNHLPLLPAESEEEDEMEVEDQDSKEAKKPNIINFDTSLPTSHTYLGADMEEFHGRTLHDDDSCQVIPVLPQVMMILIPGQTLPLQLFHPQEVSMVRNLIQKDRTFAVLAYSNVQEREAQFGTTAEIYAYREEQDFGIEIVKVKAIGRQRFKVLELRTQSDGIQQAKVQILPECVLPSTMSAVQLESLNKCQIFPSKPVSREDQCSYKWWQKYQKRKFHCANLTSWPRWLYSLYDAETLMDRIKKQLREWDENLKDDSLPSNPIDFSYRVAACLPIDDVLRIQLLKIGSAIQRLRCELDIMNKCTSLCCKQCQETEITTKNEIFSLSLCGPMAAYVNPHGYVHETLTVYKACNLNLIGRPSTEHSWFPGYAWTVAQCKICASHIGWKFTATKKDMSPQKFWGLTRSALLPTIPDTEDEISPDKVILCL
Procedure, shortened: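 WSU-DLCL-2 cells treated 48 h (1 μM for the single-concentration screen), lysed; SDS-PAGE, nitrocellulose transfer, 5% milk block, primary antibody 4 °C overnight, chemiluminescence. Bands quantified by densitometry, normalized to GAPDH, expressed relative to DMSO-treated cells; mean ± SD of three independent experiments, t-test.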

Histone-lysine N-methyltransferase EZH2, sequence (Q15910 whole entry): as the sequence (Q15910 whole entry, looked up) above

IC50 [1] [nM]	Activity [2]	SMILES
4	–	CC[C@H](C)n1cc(C)c2c(C(=O)NCc3c(C)cc(C)[nH]c3=O)cc(-c3ccc(N4CCN(CCCCCCOc5cccc6c5C(=O)N(C5CCC(=O)NC5=O)C6=O)CC4)nc3)cc21 (some centres undefined)
5.5	–	CC[C@H](C)n1cc(C)c2c(C(=O)NCc3c(C)cc(C)[nH]c3=O)cc(-c3ccc(N4CCN(CCCCOc5cccc6c5C(=O)N(C5CCC(=O)NC5=O)C6=O)CC4)nc3)cc21 (some centres undefined)
3.4	Active	CCN(c1cc(-c2ccc(CN3CCN(CCCCCCCCOc4cccc5c4C(=O)N(C4CCC(=O)NC4=O)C5=O)CC3)cc2)cc(C(=O)NCc2c(C)cc(C)[nH]c2=O)c1C)C1CCOCC1 (centres undefined)
17	Active	CCN(c1cc(-c2ccc(CN3CCN(CCCCCCCCCCOc4cccc5c4C(=O)N(C4CCC(=O)NC4=O)C5=O)CC3)cc2)cc(C(=O)NCc2c(C)cc(C)[nH]c2=O)c1C)C1CCOCC1 (centres undefined)
3.9	–	CCN(c1cc(-c2ccc(CN3CCN(CCCCCCOc4cccc5c4C(=O)N(C4CCC(=O)NC4=O)C5=O)CC3)cc2)cc(C(=O)NCc2c(C)cc(C)[nH]c2=O)c1C)C1CCOCC1 (centres undefined)
16	Active	CC[C@H](C)n1cc(C)c2c(C(=O)NCc3c(C)cc(C)[nH]c3=O)cc(-c3ccc(N4CCN(CCCCCCCCCOc5cccc6c5C(=O)N(C5CCC(=O)NC5=O)C6=O)CC4)nc3)cc21 (some centres undefined)
30	Active	CCN(c1cc(-c2ccc(CN3CCN(CCCCCCCCCCCOc4cccc5c4C(=O)N(C4CCC(=O)NC4=O)C5=O)CC3)cc2)cc(C(=O)NCc2c(C)cc(C)[nH]c2=O)c1C)C1CCOCC1 (centres undefined)
5.8	–	CC[C@H](C)n1cc(C)c2c(C(=O)NCc3c(C)cc(C)[nH]c3=O)cc(-c3ccc(N4CCN(CCCCCOc5cccc6c5C(=O)N(C5CCC(=O)NC5=O)C6=O)CC4)nc3)cc21 (some centres undefined)
7.3	Active	CC[C@H](C)n1cc(C)c2c(C(=O)NCc3c(C)cc(C)[nH]c3=O)cc(-c3ccc(N4CCN(CCCCCCCCOc5cccc6c5C(=O)N(C5CCC(=O)NC5=O)C6=O)CC4)nc3)cc21 (some centres undefined)
